Here are results for 15 molecules from ChEMBL document CHEMBL1150626, “Interiotherins C and D, two new lignans from Kadsura interior and antitumor-promoting effects of related neolignans on Epstein-Barr virus activation” (J Nat Prod, 2002).

Molecules are shown by their SMILES.

Holding throughout (format): cell-based
In data set [1] the test system is Raji. Briefly: Cytotoxicity against human Raji cells at 1000 mol ratio by trypan blue staining method. An outline of the steps:
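Viability was assessed by trypan blue staining in Raji cells treated as in the EBV-EA assay: 48 h at 37 °C with n-butyric acid 4 mM, TPA and test compound in DMSO. Results are expressed as percent viable cells.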

Data set [2] has as its system Raji. Briefly: Inhibition of TPA-induced EBV-early antigen activation in human Raji cells assessed as EA activation at 10 mol ratio relative to TPA. More on the design: scale not given: the % may be the effect or the level left. Conditions: human gammaherpesvirus 4.
In data set [3] the test system is Raji. Briefly: Inhibition of TPA-induced EBV-early antigen activation in human Raji cells assessed as EA activation at 1000 mol ratio relative to TPA. More on the design: scale not given: the % may be the effect or the level left. The settings on record: human gammaherpesvirus 4.
Data set [4] relates to Raji. In words: Inhibition of TPA-induced EBV-early antigen activation in human Raji cells assessed as EA activation at 100 mol ratio relative to TPA. Details: scale not given: the % may be the effect or the level left. Conditions: human gammaherpesvirus 4.
Data set [5] concerns Raji. In words: Inhibition of TPA-induced EBV-early antigen activation in human Raji cells assessed as EA activation at 500 mol ratio relative to TPA. More on the design: scale not given: the % may be the effect or the level left. Conditions: human gammaherpesvirus 4.

As to `COc1cc2c(c(OC)c1OC)-c1c(cc3c(c1OC)OCO3)C[C@H](C)[C@@](C)(O)C2` [GOMISIN A], in data set [1], the Activity came out at 70%.

Regarding `C/C=C(/C)C(=O)O[C@H]1c2cc3c(c4c2[C@@]2(CO4)C(=O)C(=O)C(OC)=C/C2=C/[C@@H](C)[C@H]1C)OCO3` [INTERIOTHERIN D], the Activity came out at 94.8% in data set [2]; 11.5% in data set [3]; 60% in data set [1]; 75% in data set [4]; 55.8% in data set [5].

`C/C=C(/C)C(=O)O[C@H]1c2cc3c(c(OC)c2-c2c(cc4c(c2OC)OCO4)C[C@H](C)[C@@H]1C)OCO3` [ANGELOYLGOMISIN R]: the Activity is 100% in data set [2]; 10.6% in data set [3]; 60% in data set [1]; 79% in data set [4]; 55.6% in data set [5].

As for `COc1c2c(cc3c1-c1c(cc4c(c1OC)OCO4)C[C@H](C)[C@H](C)C3)OCO2` [SCHISANDRIN C], the Activity in data set [2] stood at 92.1%; in data set [3] it was 2.6%; in data set [1] it was 70%; in data set [4], 73.6%; in data set [5], 50.7%.

Take `C/C=C(/C)C(=O)O[C@H]1c2cc(OC)c(OC)c(OC)c2-c2c(cc3c(c2OC)OCO3)[C@H](OC(C)=O)[C@H](C)[C@@H]1C` [INTERIOTHERIN C]: the Activity in data set [2] came out at 100%; in data set [3], 16%; in data set [1] it was 60%; in data set [4] it was 78.9%; in data set [5], 59%.

Regarding `COc1c2c(cc3c1-c1c(cc4c(c1OC)OCO4)[C@H](OC(=O)c1ccccc1)[C@@H](C)[C@@H](C)C3)OCO2` [INTERIOTHERIN A], the Activity in data set [2] was 100%; in data set [3], 18.3%; in data set [1], 60%; in data set [4], 85.7%; in data set [5], 60.1%.

Turning to `COc1cc2c(c(OC)c1OC)-c1c(cc3c(c1OC)OCO3)[C@H](OC(=O)c1ccccc1)[C@@](C)(O)[C@@H](C)C2` [GOMISIN G], the Activity in data set [2] was 100%; in data set [3], 18.9%; in data set [1] it was 60%; in data set [4] it was 81.4%; in data set [5], 59.2%.

`C/C=C(/C)C(=O)O[C@H]1c2cc3c(c4c2[C@]2(CO4)C(=CC(=O)C(OC)=C2OC)C[C@@H](C)[C@H]1C)OCO3` [INTERIORIN]: the Activity amounted to 100% in data set [2]; 13.5% in data set [3]; 60% in data set [1]; 77.4% in data set [4]; 52% in data set [5].

In the case of `C/C=C(/C)C(=O)O[C@H]1c2cc3c(c4c2C(C(=O)C(=O)OC)(CO4)/C(=C/C(=O)OC)C[C@@H](C)[C@H]1C)OCO3` (stereo not given in full) [HETEROCLITIN F], the Activity in data set [2] was 100%; in data set [3] it was 16.5%; in data set [1], 60%; in data set [4] it was 82.4%; in data set [5], 58.9%.

`C/C=C(/C)C(=O)O[C@H]1c2cc3c(c(OC)c2-c2c(cc4c(c2OC)OCO4)C[C@H](C)[C@]1(C)O)OCO3` [INTERIOTHERIN B]: the Activity in data set [2] is 100%; in data set [3] it was 11.6%; in data set [1], 60%; in data set [4], 80.3%; in data set [5] it was 57.2%.

As to `COc1cc2c(c(OC)c1OC)-c1c(cc3c(c1OC)OCO3)[C@H](OC(C)=O)[C@H](C)[C@H](C)C2` [KADSURIN], the Activity was found to be 100% in data set [2]; 15% in data set [3]; 60% in data set [1]; 79.9% in data set [4]; 58.3% in data set [5].

For `COc1cc2c(c(OC)c1OC)-c1c(cc3c(c1OC)OCO3)C[C@H](C)[C@](C)(O)C2`, the Activity in data set [2] worked out at 96.6%; in data set [3], 7.1%; in data set [4] it was 78.3%; in data set [5], 52.5%.

`C/C=C(/C)C(=O)O[C@H]1c2cc3c(c4c2[C@@]2(CO4)C(=O)C(OC)=C(OC)C=C2C[C@@H](C)[C@H]1C)OCO3` [HETEROCLITIN D]: the Activity came to 100% in data set [2]; 9.4% in data set [3]; 70% in data set [1]; 76.2% in data set [4]; 54.7% in data set [5].

For the molecule `COc1cc2c(c(OC)c1OC)-c1c(cc3c(c1OC)OCO3)C[C@H](C)[C@](C)(O)[C@H]2OC(=O)c1ccccc1` [GOMISIN C], the Activity worked out at 100% in data set [2]; 19.7% in data set [3]; 60% in data set [1]; 87.4% in data set [4]; 60.2% in data set [5].

Consider `COc1cc2c(c(OC)c1OC)-c1c(cc3c(c1OC)OCO3)[C@@H]1O[C@H]2[C@@H](C)[C@H]1C` [NEOKADSURANIN], for which the Activity in data set [2] came out at 92.6%; in data set [3], 4.7%; in data set [1], 70%; in data set [4] it was 72.9%; in data set [5] it was 51.6%.
